In assay [1] the test system is Escherichia coli. Put plainly: Antimicrobial activity against Escherichia coli 1780063 B-A isolated from patient with pyelonephritis assessed as >3-log reduction in urinary bacterial titer after 20 hrs. The format is functional, Urine. In short, it runs like this:
(§1)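 Urine was collected before dosing and on day 3 of i.v. therapy (steady state), in 4-h intervals from infusion start (0–4 to 20–24 h), stored at −80°C and sterile filtered. It was serially diluted twofold (1:0 to 1:131,072) in the patient's drug-free pre-dose urine. Microdilution used an inoculum of 1.0 x 10^6–9.5 x 10^6 CFU/ml, incubated 18 h at 37°C, then subcultured 24 h on blood agar. The endpoint was >99.9% kill, reported as reciprocal titer.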

Assay [2] concerns Escherichia coli. Description: Antimicrobial activity against Escherichia coli 1889645 B-I isolated from patient with pyelonephritis assessed as >3-log reduction in urinary bacterial titer after 16 hrs. The format is functional, Urine. In short, it runs like this:
(§2)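 Urine was collected on day 3 of i.v. therapy (steady state) over 4-h intervals from infusion start (0–4 to 20–24 h), stored at –80°C and sterile filtered. It was serially diluted twofold (1:0 up to 1:131,072) in the patient's own pre-dose drug-free urine. Microdilution used a final inoculum of 1.0 x 10^6 to 9.5 x 10^6 CFU/ml, incubated 18 h at 37°C in air. 10 µl was subcultured onto 5% blood Columbia agar for 24 h at 37°C. The bactericidal endpoint was >99.9% (>3-log) kill, reported as a reciprocal titer.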

The test system of assay [3] is Enterococcus faecalis. Description: Antimicrobial activity against Enterococcus faecalis 2215770 B-T isolated from patient with pyelonephritis assessed as >3-log reduction in urinary bacterial titer after 12 hrs. It is filed as functional, Urine. Put shortly: as §1
Assay [4] deals with Escherichia coli. Put plainly: Antimicrobial activity against Escherichia coli 1949826 B-L isolated from patient with pyelonephritis by Etest. It is filed as functional.
Assay [5] deals with Escherichia coli. Description: Antimicrobial activity against Escherichia coli 1780063 B-A isolated from patient with pyelonephritis by Etest. The format is functional.
For assay [6], the system named is Staphylococcus haemolyticus. Put plainly: Antimicrobial activity against Staphylococcus haemolyticus 1949819 B-M isolated from patient with pyelonephritis by Etest. The format is functional.
Assay [7] deals with Escherichia coli. Put plainly: Antimicrobial activity against Escherichia coli 1821385 B-C isolated from patient with pyelonephritis assessed as >3-log reduction in urinary bacterial titer after 12 hrs. The format is functional, Urine. In short, it runs like this: as §2
In assay [8] the test system is Escherichia coli. Description: Antimicrobial activity against Escherichia coli 2297257 B-W isolated from patient with pyelonephritis assessed as >3-log reduction in urinary bacterial titer after 12 hrs. It is filed as functional, Urine.
In assay [9] the test system is Escherichia coli. Description: Antimicrobial activity against Escherichia coli 1949826 B-L isolated from patient with pyelonephritis assessed as >3-log reduction in urinary bacterial titer after 8 hrs. The format is functional, Urine. In short, it runs like this: (§3)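 Patient urine was collected on day 3 of i.v. therapy (steady state) over 4-h intervals after infusion start, stored at –80°C, and sterile filtered. It was twofold serially diluted (1:0 to 1:131,072) in the patient's own pre-dose drug-free urine, inoculated to 1.0 x 10^6–9.5 x 10^6 CFU/ml, and incubated for 18 h at 37°C. Subcultures were grown on blood agar for 24 h. The UBT is the reciprocal of the highest dilution giving >99.9% kill.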

The test system of assay [10] is Escherichia coli. Description: Antimicrobial activity against Escherichia coli 1889645 B-I isolated from patient with pyelonephritis assessed as >3-log reduction in urinary bacterial titer after 8 hrs. It is filed as functional, Urine. Put shortly:
as §2

Assay [11] has as its system Escherichia coli. Description: Antimicrobial activity against Escherichia coli 1821385 B-C isolated from patient with pyelonephritis assessed as >3-log reduction in urinary bacterial titer after 4 hrs. It is filed as functional, Urine. Put shortly: as §2
The test system of assay [12] is Enterococcus faecalis. Put plainly: Antimicrobial activity against Enterococcus faecalis 2215770 B-T isolated from patient with pyelonephritis assessed as >3-log reduction in urinary bacterial titer after 24 hrs. It is filed as functional, Urine. Put shortly: as §1
Assay [13] has as its system Escherichia coli. Description: Antimicrobial activity against Escherichia coli 1889645 B-I isolated from patient with pyelonephritis assessed as >3-log reduction in urinary bacterial titer after 24 hrs. It is filed as functional, Urine. In short, it runs like this: as §2
Assay [14] deals with Escherichia coli. Put plainly: Antimicrobial activity against Escherichia coli 1821385 B-C isolated from patient with pyelonephritis assessed as >3-log reduction in urinary bacterial titer after 24 hrs. It is filed as functional, Urine. Put shortly: as §2
The subject of assay [15] is Escherichia coli. Put plainly: Antimicrobial activity against Escherichia coli 2297257 B-W isolated from patient with pyelonephritis assessed as >3-log reduction in urinary bacterial titer after 24 hrs. The format is functional, Urine.
The test system of assay [16] is Enterococcus faecalis. Description: Antimicrobial activity against Enterococcus faecalis 2215770 B-T isolated from patient with pyelonephritis assessed as >3-log reduction in urinary bacterial titer after 20 hrs. The format is functional, Urine. In short, it runs like this: as §1
Assay [17] deals with Escherichia coli. Put plainly: Antimicrobial activity against Escherichia coli 2297257 B-W isolated from patient with pyelonephritis assessed as urinary bactericidal titer.
For assay [18], the system named is Escherichia coli. Put plainly: Antimicrobial activity against Escherichia coli 1821386 B-D isolated from patient with pyelonephritis assessed as >3-log reduction in urinary bacterial titer after 20 hrs. It is filed as functional, Urine. In short, it runs like this:
as §2

The test system of assay [19] is Staphylococcus epidermidis. Description: Antimicrobial activity against Staphylococcus epidermidis 1949822 B-J isolated from patient with pyelonephritis assessed as >3-log reduction in urinary bacterial titer after 16 hrs. The format is functional, Urine.
Assay [20] concerns Staphylococcus aureus. Put plainly: Antimicrobial activity against Staphylococcus aureus 1889640 A-Z isolated from patient with pyelonephritis assessed as >3-log reduction in urinary bacterial titer after 16 hrs. It is filed as functional, Urine.
The test system of assay [21] is Pseudomonas aeruginosa. Put plainly: Antimicrobial activity against Pseudomonas aeruginosa 1821383 B-E isolated from patient with pyelonephritis assessed as >3-log reduction in urinary bacterial titer after 16 hrs. The format is functional, Urine.
Assay [22] concerns Escherichia coli. Description: Antimicrobial activity against Escherichia coli 1655646 A-Y isolated from patient with pyelonephritis assessed as >3-log reduction in urinary bacterial titer after 16 hrs. It is filed as functional, Urine. In short, it runs like this: as §1
Assay [23] concerns Enterococcus faecalis. Description: Antimicrobial activity against Enterococcus faecalis 2215767-10 B-S isolated from patient with pyelonephritis assessed as >3-log reduction in urinary bacterial titer after 16 hrs. The format is functional, Urine. In short, it runs like this: as §1
Assay [24] concerns Enterococcus faecalis. Description: Antimicrobial activity against Enterococcus faecalis 2297262-10 B-V isolated from patient with pyelonephritis assessed as >3-log reduction in urinary bacterial titer after 16 hrs. The format is functional, Urine. Put shortly: as §1
Assay [25] concerns Escherichia coli. Description: Antimicrobial activity against Escherichia coli 1889647 B-H isolated from patient with pyelonephritis assessed as >3-log reduction in urinary bacterial titer after 12 hrs. The format is functional, Urine. In short, it runs like this:
as §2

Assay [26] relates to Escherichia coli. Put plainly: Antimicrobial activity against Escherichia coli 1821386 B-D isolated from patient with pyelonephritis by Etest. The format is functional.
For assay [27], the system named is Escherichia coli. Description: Antimicrobial activity against Escherichia coli 1655646 A-Y isolated from patient with pyelonephritis by Etest. It is filed as functional.
Assay [28] deals with Staphylococcus epidermidis. Description: Antimicrobial activity against Staphylococcus epidermidis 2297262-9 B-V isolated from patient with pyelonephritis assessed as >3-log reduction in urinary bacterial titer after 8 hrs. The format is functional, Urine.
Assay [29] relates to Enterococcus faecalis. Put plainly: Antimicrobial activity against Enterococcus faecalis 2297262-10 B-V isolated from patient with pyelonephritis assessed as >3-log reduction in urinary bacterial titer after 8 hrs. It is filed as functional, Urine. In short, it runs like this:
as §1

Assay [30] has as its system Escherichia coli. Description: Antimicrobial activity against Escherichia coli 2062716 B-R isolated from patient with pyelonephritis assessed as >3-log reduction in urinary bacterial titer after 4 hrs. The format is functional, Urine. In short, it runs like this:
as §3

The test system of assay [31] is Pseudomonas aeruginosa. Put plainly: Antimicrobial activity against Pseudomonas aeruginosa 2062713 B-Q isolated from patient with pyelonephritis assessed as >3-log reduction in urinary bacterial titer after 24 hrs. The format is functional, Urine.
For assay [32], the system named is Serratia marcescens. Put plainly: Antimicrobial activity against Serratia marcescens 2297260 B-U isolated from patient with pyelonephritis assessed as >3-log reduction in urinary bacterial titer after 24 hrs. It is filed as functional, Urine.
For assay [33], the system named is Escherichia coli. Put plainly: Antimicrobial activity against Escherichia coli 1655646 A-Y isolated from patient with pyelonephritis assessed as >3-log reduction in urinary bacterial titer after 24 hrs. It is filed as functional, Urine. In short, it runs like this:
as §1

Assay [34] relates to Enterococcus faecalis. Description: Antimicrobial activity against Enterococcus faecalis 2215767-10 B-S isolated from patient with pyelonephritis assessed as >3-log reduction in urinary bacterial titer after 24 hrs. It is filed as functional, Urine. Put shortly:
as §1

Converted amounts (≈) assume the structure as drawn. Bounds are passed on as bounds.

Turning to `C[C@@H](O)[C@H]1C(=O)N2C(C(=O)O)=C(S[C@@H]3CN[C@H](CNS(N)(=O)=O)C3)[C@H](C)[C@H]12` [DORIPENEM], the urinary bactericidal titer in assay [1] is 4096 reciprocal titer; in assay [2] it was 32800 titer; in assay [3], 1024 reciprocal titer; in assay [7], 32800 reciprocal titer; in assay [8], 16400 reciprocal titer; in assay [9], 32800 reciprocal titer. The urinary bactericidal titer in assay [10] was 32800 reciprocal titer; in assay [11], 4096 reciprocal titer; in [12], 512 reciprocal titer; in assay [13], 4096 reciprocal titer; in assay [14], 256 reciprocal titer; in [15] it was 4096 reciprocal titer. In addition, the results for the urinary bactericidal titer in [16] and in [17] were 2048 reciprocal titer and 4096 reciprocal titer, respectively. For the same molecule, the values for the MIC in assay [4], in assay [5] and in assay [6] were 0.03 µg/mL (≈ 0.0713 µM), 0.03 µg/mL (≈ 0.0713 µM) and 1 µg/mL (≈ 2.38 µM), respectively.
Consider `C[C@H]1COc2c(N3CCN(C)CC3)c(F)cc3c(=O)c(C(=O)O)cn1c23.C[C@H]1COc2c(N3CCN(C)CC3)c(F)cc3c(=O)c(C(=O)O)cn1c23.O` [LEVOFLOXACIN], for which the urinary bactericidal titer in [18] amounted to 2048 reciprocal titer; in assay [19] it was 4 reciprocal titer; in [20] it was 128 reciprocal titer; in assay [21], 128 reciprocal titer; in [22] it was 1024 reciprocal titer; in [23] it was 0 reciprocal titer. The urinary bactericidal titer in [24] worked out at 0 reciprocal titer; in assay [25], 512 reciprocal titer; in assay [28], 1 reciprocal titer; in [29] it was 0 reciprocal titer; in [30], 1024 reciprocal titer; in assay [31] it was 2 reciprocal titer. Moreover, the urinary bactericidal titer amounted to 32 reciprocal titer in [32] and 256 reciprocal titer in assay [33]. For the same molecule, the MIC was less than 0.03 µg/mL in [26] and 0.047 µg/mL in assay [27]. Also, the Time in [34] is 0 h.

For the origin of these results see ChEMBL document CHEMBL1649151, “Urinary bactericidal activity of Doripenem versus that of levofloxacin in patients with complicated urinary tract infections or pyelonephritis” (Antimicrob Agents Chemother, 2009).
